Laboratory results: ChEMBL document CHEMBL1136492, “Design and syntheses of melanocortin subtype-4 receptor agonists: evolution of the pyridazinone archetype” (Bioorg Med Chem Lett, 2003)

How the values were obtained:
Melanocortin receptor 4 [1] = molecular target: T1, Melanocortin receptor 4 (Homo sapiens, UniProt P32245); assay: Concentration required to inhibit binding of [125I]-NDP-alpha-MSH from membranes prepared from CHO cells expressing human melanocortin subtype-4-receptor (MC4R); type: cell membranes
Outline: (§1)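 Competition binding using membranes from CHO cells expressing human MC4R, with [125I]-NDP-α-MSH as radioligand. IC50 is the compound concentration that inhibits radioligand binding by 50%. Values are means of at least two separate experiments.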

Melanocortin receptor 4 [2] = molecular target: T1, Melanocortin receptor 4; assay: Percentage of cAMP accumulation at 10 uM of compound relative to alpha-MSH, at human MC4R; type: functional
Outline: (§2)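 cAMP accumulation at human MC4R, measured relative to α-MSH. EC50 is the inflection point of the cAMP dose-response curve. Where no EC50 is given, the value is the accumulation at the highest concentration tested. %Max is the accumulation at 10 µM compound relative to α-MSH. Values are means of at least two separate experiments.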

Melanocortin receptor 4 [3] = molecular target: T1, Melanocortin receptor 4; assay: Effective concentration for cAMP accumulation relative to alpha-MSH at human MC4R; type: functional; outline: as §2
Melanocortin receptor 4 [4] = molecular target: T1, Melanocortin receptor 4; assay: Percentage of cAMP accumulation of compound relative to alpha-MSH, at human MC4R; type: functional; outline: as §2
Melanocortin receptor 5 = Melanocortin receptor 5 (Homo sapiens, UniProt P33032); assay: Concentration required to inhibit binding of [125I]NDP-alpha-MSH from membranes prepared from CHO cells expressing human melanocortin subtype-5-receptor (MC5R); type: cell membranes
Melanocortin receptor 3 = Melanocortin receptor 3 (Homo sapiens, UniProt P41968); assay: Concentration required to inhibit binding of [125I]NDP-alpha-MSH from membranes prepared from CHO cells expressing human melanocortin subtype-3-receptor (MC3R); type: cell membranes
Melanocortin receptor 4 [5] = molecular target: T1, Melanocortin receptor 4; assay: Concentration required to inhibit binding of [125I]NDP-alpha-MSH from membranes prepared from CHO cells expressing human MC4R; type: cell membranes; outline: as §1

T1 sequence (P32245 whole entry): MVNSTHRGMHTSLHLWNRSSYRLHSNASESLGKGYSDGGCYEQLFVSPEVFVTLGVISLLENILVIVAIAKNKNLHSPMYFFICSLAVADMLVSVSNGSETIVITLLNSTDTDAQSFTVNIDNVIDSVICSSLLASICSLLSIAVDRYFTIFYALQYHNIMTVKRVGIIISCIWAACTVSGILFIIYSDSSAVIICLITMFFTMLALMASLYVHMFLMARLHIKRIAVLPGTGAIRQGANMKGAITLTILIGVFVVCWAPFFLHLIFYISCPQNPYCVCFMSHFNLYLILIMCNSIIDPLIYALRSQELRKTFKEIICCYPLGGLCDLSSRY
Sequence of Melanocortin receptor 3 (P41968 whole entry): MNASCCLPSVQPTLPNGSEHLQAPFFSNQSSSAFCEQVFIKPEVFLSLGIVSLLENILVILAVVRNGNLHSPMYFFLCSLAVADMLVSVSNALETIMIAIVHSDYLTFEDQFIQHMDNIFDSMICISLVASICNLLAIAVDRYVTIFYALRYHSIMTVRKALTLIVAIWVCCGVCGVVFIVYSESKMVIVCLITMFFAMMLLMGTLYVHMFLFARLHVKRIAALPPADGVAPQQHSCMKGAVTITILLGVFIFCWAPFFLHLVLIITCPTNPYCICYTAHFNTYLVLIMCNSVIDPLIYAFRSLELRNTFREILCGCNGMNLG
Sequence of Melanocortin receptor 5 (P33032 whole entry): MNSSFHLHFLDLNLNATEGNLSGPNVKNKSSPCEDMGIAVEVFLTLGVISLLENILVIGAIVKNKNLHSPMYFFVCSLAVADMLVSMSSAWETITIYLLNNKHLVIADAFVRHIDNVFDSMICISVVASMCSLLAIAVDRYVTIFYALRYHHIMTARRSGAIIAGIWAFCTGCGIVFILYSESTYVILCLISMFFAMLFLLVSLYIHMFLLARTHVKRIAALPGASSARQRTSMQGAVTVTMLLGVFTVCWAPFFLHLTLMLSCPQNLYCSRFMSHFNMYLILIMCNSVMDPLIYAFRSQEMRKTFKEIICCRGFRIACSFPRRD

| IC50 (Melanocortin receptor 4 [1]) | Max (Melanocortin receptor 4 [2]) | EC50 (Melanocortin receptor 4 [3]) | Max (Melanocortin receptor 4 [4]) | IC50 (Melanocortin receptor 5) | IC50 (Melanocortin receptor 3) | IC50 (Melanocortin receptor 4 [5]) | Structure (SMILES) |
| --- | --- | --- | --- | --- | --- | --- | --- |
| 130 nM | 85% | 237 nM | – | – | – | – | COc1ccc(-n2nc(Sc3ccc(Cl)cc3)cc(CC[C@@H](C)NC(=O)[C@H]3CCNC[C@@H]3c3ccccc3)c2=O)cc1 |
| 1970 nM | – | 500 nM | 20% | – | – | – | COc1ccc(-n2nc(Sc3ccc(Cl)cc3)cc(CCCNC(=O)[C@H]3CNCC[C@@H]3c3ccccc3)c2=O)cc1 |
| 2170 nM | – | > 5000 nM | 35% | – | – | – | COc1ccc(-n2nc(Sc3ccc(Cl)cc3)cc(CC(C)CNC(=O)[C@H]3CNCC[C@@H]3c3ccccc3)c2=O)cc1 (stereo partly drawn) |
| 1.2 nM | – | – | 97% | – | – | – | O=C(N[C@H](Cc1ccc(Cl)cc1)C(=O)N1CCC(Cn2cncn2)(C2CCCCC2)CC1)[C@H]1CCc2ccccc2N1 |
| – | 12% | – | – | – | – | – | COc1ccc(-n2nc(Sc3ccc(Cl)cc3)cc(CC[C@H](C)NC(=O)[C@@H]3CNCC[C@@H]3c3ccccc3)c2=O)cc1 |
| 9020 nM | 13% | – | – | – | – | – | COc1ccc(-n2nc(Sc3ccc(Cl)cc3)cc(CC[C@H](C)NC(=O)[C@H]3CNCC[C@H]3c3ccccc3)c2=O)cc1 |
| 41 nM | – | 227 nM | 82% | – | – | – | COc1ccc(-n2nc(Sc3ccc(Cl)cc3)cc(CCC(C)NC(=O)[C@H]3CNCC[C@@H]3c3ccccc3)c2=O)cc1 (stereo partly drawn) |
| – | 103% | – | 97% | – | – | – | COc1ccc(-n2nc(Sc3ccc(Cl)cc3)cc(CC[C@@H](C)NC(=O)[C@H]3CNC[C@@H]3c3ccccc3)c2=O)cc1 [listing 1 of 3 here] |
| – | 38% | > 5000 nM | – | – | – | – | COc1ccc(-n2nc(Sc3ccc(Cl)cc3)cc(CC[C@@H](C)NC(=O)[C@@H]3CNCC[C@@H]3c3ccccc3)c2=O)cc1 |
| 33 nM | 77% | 177 nM | – | 1410 nM | 2170 nM | – | COc1ccc(-n2nc(Sc3ccc(Cl)cc3)cc(CC[C@@H](C)NC(=O)[C@H]3CNCC[C@@H]3c3ccccc3)c2=O)cc1 |
| 190 nM | – | 405 nM | – | – | – | – | COc1ccc(-n2nc(Sc3ccc(Cl)cc3)cc(CC[C@@H](C)NC(=O)[C@H]3CNC[C@@H]3c3ccccc3)c2=O)cc1 [listing 2 of 3 here] |
| 2990 nM | 5% | – | – | – | – | – | COc1ccc(-n2nc(Sc3ccc(Cl)cc3)cc(CC[C@H](C)NC(=O)[C@@H]3CNCC[C@H]3c3ccccc3)c2=O)cc1 |
| 1240 nM | – | 820 nM | 22% | – | – | – | COc1ccc(-n2nc(Sc3ccc(Cl)cc3)cc(CCCNC(=O)[C@H]3CNC[C@@H]3c3ccccc3)c2=O)cc1 |
| 975 nM | – | 5800 nM | 67% | – | – | – | COc1ccc(-n2nc(Sc3ccc(Cl)cc3)cc(CC[C@H](C)NC(=O)[C@H]3CNC[C@@H]3c3ccccc3)c2=O)cc1 |
| 2060 nM | 32% | > 5000 nM | – | – | – | – | COc1ccc(-n2nc(Sc3ccc(Cl)cc3)cc(CC[C@@H](C)NC(=O)[C@@H]3CNCC[C@H]3c3ccccc3)c2=O)cc1 |
| 1200 nM | 65% | 1730 nM | – | – | – | – | COc1ccc(-n2nc(Sc3ccc(Cl)cc3)cc(CC[C@H](C)NC(=O)[C@H]3CNCC[C@@H]3c3ccccc3)c2=O)cc1 |
| 3930 nM | – | > 5000 nM | 31% | – | – | – | COc1ccc(-n2nc(Sc3ccc(Cl)cc3)cc(C(C)CCNC(=O)[C@H]3CNCC[C@@H]3c3ccccc3)c2=O)cc1 (stereo partly drawn) |
| – | 0% | – | – | – | – | 2.27 nM | COc1ccc(-n2nc(Sc3ccc(Cl)cc3)cc(CCC(=O)NC3CCCCNC3=O)c2=O)cc1 (stereo not drawn) |
| 339 nM | – | 260 nM | 79% | – | – | – | COc1ccc(-n2nc(Sc3ccc(Cl)cc3)cc(CCC(C)NC(=O)[C@H]3CCNC[C@@H]3c3ccccc3)c2=O)cc1 (stereo partly drawn) |
| – | 15% | – | – | – | – | 5600 nM | COc1ccc(-n2nc(Sc3ccc(Cl)cc3)cc(CCC(=O)NCCOc3ccccc3)c2=O)cc1 |
| 144 nM | – | 3060 nM | 34% | – | – | – | COc1ccc(-n2nc(Sc3ccc(Cl)cc3)cc(CCC(=O)N[C@@H]3CCc4ccccc4NC3=O)c2=O)cc1 |
| 2240 nM | 54% | 4050 nM | – | – | – | – | COc1ccc(-n2nc(Sc3ccc(Cl)cc3)cc(CC[C@@H](C)NC(=O)[C@H]3CNCC[C@H]3c3ccccc3)c2=O)cc1 |
| 2750 nM | – | > 5000 nM | 28% | – | – | – | COc1ccc(-n2nc(Sc3ccc(Cl)cc3)cc(CCCNC(=O)[C@H]3CCNC[C@@H]3c3ccccc3)c2=O)cc1 |
| 380 nM | – | 250 nM | – | – | – | – | COc1ccc(-n2nc(Sc3ccc(Cl)cc3)cc(CC[C@@H](C)NC(=O)[C@H]3CNC[C@@H]3c3ccccc3)c2=O)cc1 [listing 3 of 3 here] |
